The source made the active and inactive calls. The calls are words filed in the database; no cut-off is given here.
Assays:
Integrin alpha-4/beta-1 [1] = molecular target: T1, Integrin alpha-4/beta-1 (Homo sapiens, UniProt P05556+P13612); experiment: Antagonist activity at alpha4beta1 in human Jurkat E6.1 cells assessed as reduction in cell adhesion to VCAM1 pre-incubated for 30 mins before VCAM1 and further incubated for 30 mins by […]; format: cell-based
Integrin alpha-V/beta-5 [2] = molecular target: T2, Integrin alpha-V/beta-5 (Homo sapiens, UniProt P06756+P18084); experiment: Inhibition of fibrinogen binding to alphaVbeta5 isolated form human mCf7 cells incubated for 1 hr by […] competitive solid-phase binding assay
[3] = molecular target: T3, Integrin alpha-IIb/beta-3 (Homo sapiens, UniProt P05106+P08514); experiment: Agonist activity at alpha2bbeta3 in human HEL cells assessed as increase in cell adhesion to fibrinogen pre-incubated for 30 mins before fibrinogen and further incubated for 1 hr by nitrophenyl-N-acetyl-beta-D-glucosaminide substrate based chromogenic assay
In short: (§1)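 Compound or methanol vehicle pre-incubated with cells for 30 min at room temperature. Cells then plated on wells coated overnight at 4 °C with fibronectin 10 µg/mL (SK-MEL-24, K562, HT-29) or fibrinogen 10 µg/mL (MCF7, HEL). Seeding was 50,000 cells/well, or 100000 for HEL. Adhesion ran 1 h at room temperature. Wells washed with 1% BSA/PBS. Quadruplicate, at least three repeats.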

[4] = molecular target: T3, Integrin alpha-IIb/beta-3; experiment: Antagonist activity at alpha2bbeta3 in human HEL cells assessed as reduction in cell adhesion to fibrinogen pre-incubated for 30 mins before fibrinogen and further incubated for 1 hr by nitrophenyl-N-acetyl-beta-D-glucosaminide substrate based chromogenic assay; in short: as §1
Integrin alpha-V/beta-6 [5] = molecular target: T4, Integrin alpha-V/beta-6 (Homo sapiens, UniProt P06756+P18564); experiment: Inhibition of fibronectin binding to alphaVbeta6 isolated form human HT-29 cells incubated for 1 hr by […] competitive solid-phase binding assay; format: tissue-based
Integrin alpha-V/beta-3 [6] = molecular target: T5, Integrin alpha-V/beta-3 (Homo sapiens, UniProt P05106+P06756); experiment: Inhibition of fibronectin binding to human recombinant alphaVbeta3 expressed in HEK293 cells incubated for 1 hr by […] competitive solid-phase binding assay; format: cell-based
Integrin alpha-4/beta-1 [7] = molecular target: T1, Integrin alpha-4/beta-1; experiment: Agonist activity at alpha4beta1 in human Jurkat E6.1 cells assessed as increase in cell adhesion to VCAM1 pre-incubated for 30 mins before VCAM1 and further incubated for 30 mins by […]; format: cell-based
In short: (§2)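 Jurkat E6.1 cells labelled with CellTracker green CMFDA (12.5 µM, 30 min, 37 °C), washed, then pre-incubated 30 min at 37 °C with compound or methanol. Plated at 500,000/well on VCAM-1 (α4β1) or ICAM-1 (αLβ2) coated wells (5 µg/mL) for 30 min at 37 °C. Cells lysed in 0.5% Triton X-100; fluorescence read Ex485/Em535. Quadruplicate, at least three repeats.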

Integrin alpha-5/beta-1 [8] = molecular target: T6, Integrin alpha-5/beta-1 (Homo sapiens, UniProt P05556+P08648); experiment: Inhibition of fibronectin binding to alpha5beta1 isolated from human K562 cells incubated for 1 hr by […] competitive solid-phase binding assay; format: tissue-based
In short: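 Plates coated overnight at 4 °C in carbonate buffer pH 9.6 with fibronectin 0.5 µg/mL (αvβ3, αvβ6, α5β1), fibrinogen 10 µg/mL (αIIbβ3, αvβ5) or ICAM-1 (αLβ2). Blocked 1 h in buffer containing Ca/Mg/Mn 1 mM each and 1% BSA. Purified integrin (3–10 µg/mL) incubated with compound (10⁻⁴–10⁻¹⁰ M) 1 h at room temperature. Bound integrin detected with primary antibody then AlexaFluor488 secondary, Ex485/Em535. Duplicate, at least three repeats.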

[9] = molecular target: T7, Integrin alpha-L/beta-2 (LFA-1) (Homo sapiens, UniProt P05107+P20701); experiment: Antagonist activity at alphaLbeta2 in human Jurkat E6.1 cells assessed as reduction in cell adhesion to ICAM1 pre-incubated for 30 mins before ICAM1 and further incubated for 30 mins by […]; format: cell-based; in short: as §2
Integrin alpha-V/beta-3 [10] = molecular target: T5, Integrin alpha-V/beta-3; experiment: Agonist activity at alphaVbeta3 in human SK-MEL-24 cells assessed as increase in cell adhesion to fibronectin at 2 to 10 ug/ml pre-incubated for 30 mins and further incubated for 1 hr by nitrophenyl-N-acetyl-beta-D-glucosaminide substrate based chromogenic assay; settings: filed as agonist, dose 2-10 µg/ml, time 90.0 min
MCF7 = experiment: Toxicity in human MCF7 cells assessed as induction of cell necrosis and/or apoptosis incubated for 3 hrs by annexin V-PE and 7-AAD staining based by flow cytometry; settings: mcf7, 3 h
In short: (§3)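 After 3 h incubation, cells resuspended in complete medium and stained with annexin V-PE/7-AAD reagent for 20 min at room temperature in the dark. Flow cytometry sorted cells into viable, early apoptotic and late apoptotic/necrotic populations.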

SK-MEL-24 = experiment: Toxicity in human SK-MEL-24 cells assessed as induction of cell necrosis and/or apoptosis incubated for 3 hrs by annexin V-PE and 7-AAD staining based by flow cytometry; settings: sk-mel-24, 3 h; in short: as §3
Integrin alpha-V/beta-5 [11] = molecular target: T2, Integrin alpha-V/beta-5; experiment: Agonist activity at alphaVbeta5 in human MCF7 cells assessed as increase in cell adhesion to fibrinogen pre-incubated for 30 mins before fibrinogen and further incubated for 1 hr by nitrophenyl-N-acetyl-beta-D-glucosaminide substrate based chromogenic assay
In short: as §1, with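 “BSA/PBS. Adherent cells read by hexosaminidase substrate, absorbance 405 nm.” for “BSA/PBS.”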

HEL = experiment: Toxicity in human HEL cells assessed as induction of cell necrosis and/or apoptosis incubated for 3 hrs by annexin V-PE and 7-AAD staining based by flow cytometry; in short: as §3
Integrin alpha-V/beta-6 [12] = molecular target: T4, Integrin alpha-V/beta-6; experiment: Agonist activity at alphaVbeta6 in human HT-29 cells assessed as increase in cell adhesion to fibronectin pre-incubated for 30 mins before fibronectin and further incubated for 1 hr by nitrophenyl-N-acetyl-beta-D-glucosaminide substrate based chromogenic assay
In short: as §1, with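 “BSA/PBS. Adherent cells read by hexosaminidase substrate, absorbance 405 nm.” for “BSA/PBS.”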

HT-29 = experiment: Toxicity in human HT-29 cells assessed as induction of cell necrosis and/or apoptosis incubated for 3 hrs by annexin V-PE and 7-AAD staining based by flow cytometry; settings: ht-29, 3 h; in short: as §3
[13] = molecular target: T3, Integrin alpha-IIb/beta-3; experiment: Inhibition of fibrinogen binding to alpha2bbeta3 isolated from human HEL cells incubated for 1 hr by […] competitive solid-phase binding assay
Integrin alpha-V/beta-3 [14] = molecular target: T5, Integrin alpha-V/beta-3; experiment: (§4) Agonist activity at alphaVbeta3 in human SK-MEL-24 cells assessed as increase in cell adhesion to fibronectin at 10 ug/ml pre-incubated for 30 mins and further incubated for 1 hr in presence of in presence of integrin antagonist c(-RGDfV) by nitrophenyl-N-acetyl-beta-D-glucosaminide substrate based chromogenic assay; settings: dose 10.0 µg/ml, time 90.0 min
Integrin alpha-4/beta-1 [15] = molecular target: T1, Integrin alpha-4/beta-1; experiment: Inhibition of fibronectin binding to […] isolated from human Jurkat E6.1 cells incubated for 1 hr by scintillation-proximity assay based competitive solid-phase binding assay; format: tissue-based
Integrin alpha-V/beta-3 [16] = molecular target: T5, Integrin alpha-V/beta-3; experiment: as §4, with “of neutralizing antibody against the alphaV” for “of in presence of”, “integrin subunit” for “integrin antagonist c(-RGDfV)”; settings: dose 10.0 µg/ml, time 90.0 min
K562 = experiment: Toxicity in human K562 cells assessed as induction of cell necrosis and/or apoptosis incubated for 3 hrs by annexin V-PE and 7-AAD staining based by flow cytometry; settings: k562, 3 h; in short: as §3
Integrin alpha-5/beta-1 [17] = molecular target: T6, Integrin alpha-5/beta-1; experiment: Antagonist activity at alpha5beta1 in human K562 cells assessed as reduction in cell adhesion to fibronectin pre-incubated for 30 mins before fibronectin and further incubated for 1 hr by nitrophenyl-N-acetyl-beta-D-glucosaminide substrate based chromogenic assay
In short: as §1, with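 “BSA/PBS. Adherent cells read by hexosaminidase substrate, absorbance 405 nm.” for “BSA/PBS.”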

Integrin alpha-4/beta-1 [18] = molecular target: T1, Integrin alpha-4/beta-1; experiment: Antagonist activity at alpha4beta1 in human Jurkat E6.1 cells assessed as reduction in exposure of HUTS-21 epitope measured by mAb binding; format: cell-based; settings: filed as antagonist
In short: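 Jurkat E6.1 cells at 10⁶/mL in 1% BSA/HBSS incubated 30 min at 37 °C with compound. PE-labelled HUTS-21 mAb then added for 45 min at room temperature. Cells washed, 10,000 analysed by flow cytometry. MFI corrected to isotype control set to 0. Four independent experiments in duplicate.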

Integrin alpha-V/beta-3 [19] = molecular target: T5, Integrin alpha-V/beta-3; experiment: Antagonist activity at alphaVbeta3 in human SK-MEL-24 cells assessed as reduction in cell adhesion to fibronectin pre-incubated for 30 mins before fibronectin and further incubated for 1 hr by nitrophenyl-N-acetyl-beta-D-glucosaminide substrate based chromogenic assay; in short: as §1
Integrin alpha-V/beta-5 [20] = molecular target: T2, Integrin alpha-V/beta-5; experiment: Antagonist activity at alphaVbeta5 in human MCF7 cells assessed as reduction in cell adhesion to fibrinogen pre-incubated for 30 mins before fibrinogen and further incubated for 1 hr by nitrophenyl-N-acetyl-beta-D-glucosaminide substrate based chromogenic assay; in short: as §1
Integrin alpha-V/beta-3 [21] = molecular target: T5, Integrin alpha-V/beta-3; experiment: Agonist activity at alphaVbeta3 in human SK-MEL-24 cells assessed as increase in cell adhesion to fibronectin pre-incubated for 30 mins before fibronectin and further incubated for 1 hr by nitrophenyl-N-acetyl-beta-D-glucosaminide substrate based chromogenic assay
In short: as §1, with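 “BSA/PBS. Adherent cells read by hexosaminidase substrate, absorbance 405 nm.” for “BSA/PBS.”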

Integrin alpha-V/beta-6 [22] = molecular target: T4, Integrin alpha-V/beta-6; experiment: Antagonist activity at alphaVbeta6 in human HT-29 cells assessed as reduction in cell adhesion to fibronectin pre-incubated for 30 mins before fibronectin and further incubated for 1 hr by nitrophenyl-N-acetyl-beta-D-glucosaminide substrate based chromogenic assay; in short: as §1
[23] = molecular target: T7, Integrin alpha-L/beta-2 (LFA-1); experiment: Agonist activity at alphaLbeta2 in human Jurkat E6.1 cells assessed as increase in cell adhesion to ICAM1 pre-incubated for 30 mins before ICAM1 and further incubated for 30 mins by […]; format: cell-based; in short: as §2
Integrin alpha-4/beta-1 [24] = molecular target: T1, Integrin alpha-4/beta-1; experiment: Antagonist activity at alpha4beta1 in human Jurkat E6.1 cells assessed as reduction in VCAM-1 induced ERK1/2 phosphorylation at 1 to 100 nM by Western blot analysis; format: cell-based; settings: filed as antagonist, dose 1-100 nM

SMILES	IC50 (Integrin alpha-4/beta-1 [1])	IC50 (Integrin alpha-V/beta-5 [2])	EC50 [3]	IC50 [4]	IC50 (Integrin alpha-V/beta-6 [5])	IC50 (Integrin alpha-V/beta-3 [6])	IC50 (Integrin alpha-5/beta-1 [8])	IC50 [9]	Activity (MCF7)	Activity (SK-MEL-24)	EC50 (Integrin alpha-V/beta-5 [11])	Activity (HEL)	EC50 (Integrin alpha-V/beta-6 [12])	Activity (HT-29)	IC50 [13]	IC50 (Integrin alpha-4/beta-1 [15])	Activity (K562)	other results
NCc1ccc(NC(=O)N2C(=O)CC2CC(=O)O)cc1.O=C(O)C(F)(F)F (stereo unspecified)	> 5 µM	0.0038 µM	> 5 µM	> 5 µM	0.0805 µM	0.0056 µM	0.0055 µM	2.41 µM	Non-Toxic	Non-Toxic	0.00509 µM	Non-Toxic	0.167 µM	Non-Toxic	> 1 µM	> 1 µM	Non-Toxic	EC50 (Integrin alpha-4/beta-1 [7]): > 5 µM; Activity (Integrin alpha-V/beta-3 [10]): Dose-dependent effect; Activity (Integrin alpha-V/beta-3 [14]): inactive; Activity (Integrin alpha-V/beta-3 [16]): inactive
Nc1ccc(CNC(=O)N2C(=O)C[C@H]2C(=O)O)cc1.O=C(O)C(F)(F)F	0.0088 µM	> 1 µM	> 5 µM	> 5 µM	> 1 µM	> 1 µM	0.331 µM	> 5 µM	Non-Toxic	Non-Toxic	> 5 µM	Non-Toxic	> 5 µM	Non-Toxic	> 1 µM	0.0076 µM	Non-Toxic	IC50 (Integrin alpha-5/beta-1 [17]): 0.525 µM; Activity (Integrin alpha-4/beta-1 [18]): Dose-dependent effect; IC50 (Integrin alpha-V/beta-3 [19]): > 5 µM; IC50 (Integrin alpha-V/beta-5 [20]): > 5 µM; EC50 (Integrin alpha-V/beta-3 [21]): > 5 µM; IC50 (Integrin alpha-V/beta-6 [22]): > 5 µM; EC50 [23]: > 5 µM; Activity (Integrin alpha-4/beta-1 [24]): Dose-dependent effect

— ChEMBL document CHEMBL4680084, “New β-Lactam Derivatives Modulate Cell Adhesion and Signaling Mediated by RGD-Binding and Leukocyte Integrins” (J Med Chem, 2016)
